# Experimental data as given in ChEMBL document CHEMBL1671848, “In Vitro and In Vivo Osteogenic Activity of Largazole” (ACS Med Chem Lett, 2011).
# Active and inactive are the calls of the source. The rule behind the calls is not given here.
# Legend:
# Oryctolagus cuniculus = organism: Oryctolagus cuniculus; assay: Osteogenic activity in rabbit calvarial bone fracture healing model assessed as bone formation at 100 to 200 nM after 4 weeks; type: functional
# C2C12 [1] = assay: Osteogenic activity in mouse C2C12 cells assessed as increase of BMP6 mRNA expression at up to 50 nM after 6 days by RT-PCR analysis; type: functional, cell-based
# How it was run: (§1)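 Quantitative real-time PCR of mRNA from C2C12 cells, 1 × 10^6 cells per 60-mm plate, treated 6 days; rhBMP-2 at 300 ng/mL served as reference osteoblastogenesis inducer.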
# C2C12 [2] = assay: Induction of osteoblast differentiation in mouse C2C12 cells assessed as increase of osteopontin expression up to 100 nM after 6 days; type: functional, cell-based
# [3] = target: Runt-related transcription factor 2 (Mus musculus) (UniProt Q08775); assay: Activation of Runx2 activity in mouse C2C12 cells at 50 nM after 24 hrs by luciferase reporter gene assay relative to control; type: cell-based
# How it was run: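 6×OSE2-luc plasmid-transfected C2C12 cells, 4 × 10^3 cells/well, cultured 1 day, then 1 day in DMEM with 5% FBS with or without compound; Runx2 activation read as luciferase activity.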
# C2C12 [4] = assay: Osteogenic activity in mouse C2C12 cells assessed as increase of Runx2 mRNA expression at 50 nM after 6 days by RT-PCR analysis relative to control; type: functional; how it was run: as §1
# C2C12 [5] = assay: Inhibition of HDAC in mouse C2C12 cells assessed as increase of acetylated histone level after 24 hrs by Western blotting; type: cell-based
# How it was run: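 C2C12 cells, 2 × 10^6 cells per 100-mm plate, cultured 24 h, then treated 24 h; protein extracts analysed for hyperacetylated histones by Western blot with actin as loading control.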
# C2C12 [6] = assay: Induction of osteoblast differentiation in mouse C2C12 cells assessed as increase of alkaline phosphatase expression after 6 days; type: functional, cell-based
# How it was run: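 C2C12 cells, 4 × 10^3 cells/well, cultured 24 h, then treated for 6 days with medium changed every 3 days; osteoblast differentiation assessed by alkaline phosphatase staining.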
# Mus musculus [7] = assay: Osteogenic activity in mouse assessed as induction of woven bone formation at 10 uM administered with collagen sponges in calvarial bone after 3 weeks; type: functional, organism-based
# How it was run: (§2)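 Collagen sponges holding 5 μL of compound solution or PBS vehicle placed onto mouse calvarial bones; after 3-week implantation calvariae removed, fixed, decalcified, paraffin-embedded and sectioned for histology of woven bone formation.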
# Mus musculus [8] = assay: Osteogenic activity in mouse assessed as induction of woven bone formation at 50 uM administered with collagen sponges in calvarial bone after 3 weeks; type: functional, organism-based; how it was run: as §2
# C2C12 [9] = assay: Osteogenic activity in mouse C2C12 cells assessed as increase of BMP2 mRNA expression at up to 50 nM after 6 days by RT-PCR analysis; type: functional, cell-based; how it was run: as §1
# C2C12 [10] = assay: Osteogenic activity in mouse C2C12 cells assessed as increase of BMP9 mRNA expression at up to 50 nM after 6 days by RT-PCR analysis; type: functional, cell-based; how it was run: as §1
# C2C12 [11] = assay: Osteogenic activity in mouse C2C12 cells assessed as increase of BMP7 mRNA expression at up to 50 nM after 6 days by RT-PCR analysis; type: functional, cell-based; how it was run: as §1
# C2C12 [12] = assay: Cytotoxicity against mouse C2C12 cells up to 100 uM after 3 days; type: cell-based; conditions: c2c12, 72 h
# C2C12 [13] = assay: Osteogenic activity in mouse C2C12 cells assessed as increase of BMP4 mRNA expression at up to 50 nM after 6 days by RT-PCR analysis; type: functional, cell-based; how it was run: as §1
# C2C12 [14] = assay: Inhibition of HDAC in mouse C2C12 cells at 5 to 100 nM after 24 hrs by fluorescence assay; type: cell-based
# How it was run: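 Total HDAC activity in intact C2C12 cells, 4 × 10^3 cells/well, cultured 24 h, pretreated with compound 1 h, then incubated with fluorogenic deacetylase Lysyl substrate; HDAC activity read by fluorescence per kit protocol.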
# C2C12 [15] = assay: Osteogenic activity in mouse C2C12 cells assessed as inhibition of multinucleated osteoclasts formation after 6 days; type: functional, cell-based
# Runt-related transcription factor 2 (Mus musculus), sequence (Q08775 whole entry): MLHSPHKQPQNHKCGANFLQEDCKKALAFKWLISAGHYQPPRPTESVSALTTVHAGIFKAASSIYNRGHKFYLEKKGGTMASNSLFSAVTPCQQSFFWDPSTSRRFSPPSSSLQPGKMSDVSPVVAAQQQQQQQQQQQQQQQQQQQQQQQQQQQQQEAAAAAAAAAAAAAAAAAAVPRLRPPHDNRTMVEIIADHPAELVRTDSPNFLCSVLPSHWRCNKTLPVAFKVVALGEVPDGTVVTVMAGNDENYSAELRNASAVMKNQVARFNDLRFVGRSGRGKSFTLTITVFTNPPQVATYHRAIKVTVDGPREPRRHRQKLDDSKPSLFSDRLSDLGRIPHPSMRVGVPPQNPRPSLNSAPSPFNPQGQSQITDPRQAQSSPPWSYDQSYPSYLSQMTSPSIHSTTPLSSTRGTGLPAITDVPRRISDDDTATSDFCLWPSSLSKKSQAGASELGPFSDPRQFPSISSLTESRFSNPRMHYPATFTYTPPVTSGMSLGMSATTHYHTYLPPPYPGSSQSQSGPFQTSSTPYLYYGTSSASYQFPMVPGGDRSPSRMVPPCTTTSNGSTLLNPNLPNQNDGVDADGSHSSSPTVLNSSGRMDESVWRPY
smiles,measurement,setting,value
CCCCCCCC(=O)SCC/C=C/[C@@H]1CC(=O)NCc2nc(cs2)C2=N[C@@](C)(CS2)C(=O)N[C@@H](C(C)C)C(=O)O1 [LARGAZOLE],Activity,Oryctolagus cuniculus,Active
same,Activity,C2C12 [1],Active
same,Activity,C2C12 [2],Active
same,fold change (FC),[3],29
same,fold change (FC),C2C12 [4],3
same,inhibition,C2C12 [5],Dose-dependent effect
same,Activity,C2C12 [6],Active
same,Activity,Mus musculus [7],Active
same,Activity,Mus musculus [8],Active
same,Activity,C2C12 [9],Active
same,Activity,C2C12 [10],Active
same,Activity,C2C12 [11],Active
same,Activity,C2C12 [12],Non-toxic
same,Activity,C2C12 [13],Active
same,inhibition,C2C12 [14],Active
same,Activity,C2C12 [15],Active
